# Results taken from ChEMBL document CHEMBL1126276, “Synthesis and antimalarial properties of 1-imino derivatives of 7-chloro-3-substituted-3,4-dihydro-1,9(2H,10H)-acridinediones and related structures” (J Med Chem, 1992).
# Values joined by “and” are separate entries in the source; they are usually repeats but may differ in a detail not shown here. Equal entries are not always repeated.
# Legend:
# [1] = tested on: Plasmodium berghei; experiment: Antimalarial activity in Plasmodium berghei infected mice (Mus musculus) after 320 mg/kg subcutaneous dose; type: functional
# In short: (§1)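 […] in mice infected with a normal drug-sensitive P. berghei strain. Compound dissolved or suspended in sesame or peanut oil, given as a single subcutaneous dose 72 h postinfection.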
# [2] = tested on: Plasmodium berghei; experiment: (§2) Antimalarial activity in Plasmodium berghei infected mice (Mus musculus) after 80 mg/kg subcutaneous dose; type: functional; in short: as §1
# [3] = tested on: Plasmodium berghei; experiment: (§3) Antimalarial activity in Plasmodium berghei infected mice (Mus musculus) after 20 mg/kg subcutaneous dose; type: functional; in short: as §1
# [4] = tested on: Plasmodium berghei; experiment: Antimalarial activity was measured against mice (Mus musculus) infected with Plasmodium berghei by subcutaneous administration of 640 mg/kg dose; type: organism-based; design: dose 640 mg/kg, route subcutaneous; conditions: in vivo, sc; in short: as §1
# [5] = tested on: Plasmodium berghei; experiment: (§4) Antimalarial activity in Plasmodium berghei infected mice (Mus musculus) after 40 mg/kg subcutaneous dose; type: functional; in short: as §1
# [6] = tested on: Plasmodium berghei; experiment: as §3; type: functional; remark: listed apart in the source
# In short: (§5)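 Normal drug-sensitive P. berghei strain in mice. Compound dissolved or suspended in sesame or peanut oil, given parenterally as a single subcutaneous dose 72 h postinfection.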
# [7] = tested on: Plasmodium berghei; experiment: Antimalarial activity in Plasmodium berghei infected mice (Mus musculus) after subcutaneous 160 mg/kg dose; type: functional; in short: as §5
# [8] = tested on: Plasmodium berghei; experiment: Antimalarial activity in Plasmodium berghei infected mice (Mus musculus) after subcutaneous 640 mg/kg dose; type: functional; in short: as §5
# [9] = tested on: Plasmodium berghei; experiment: Antimalarial activity in Plasmodium berghei infected mice (Mus musculus) after subcutaneous 320 mg/kg dose; type: functional; in short: as §5
# [10] = tested on: Plasmodium berghei; experiment: as §4; type: functional; in short: as §5; remark: listed apart in the source
# [11] = tested on: Plasmodium berghei; experiment: as §2; type: functional; in short: as §5; remark: listed apart in the source
# [12] = tested on: Plasmodium berghei; experiment: Antimalarial activity in Plasmodium berghei infected mice (Mus musculus) after 160 mg/kg subcutaneous dose; type: functional; in short: as §1
# [13] = tested on: Plasmodium berghei; experiment: Antimalarial activity Plasmodium berghei infected mice (Mus musculus) after 640 mg/kg subcutaneous dose; type: functional; in short: as §1
Compound,Delta mean survival time [1],Delta mean survival time [2],Delta mean survival time [3],No. of toxic deaths [4],Delta mean survival time [5],No. of cured mice [6],No. of cured mice [7],No. of cured mice [8],No. of cured mice [9],No. of cured mice [10],No. of cured mice [11],Delta mean survival time [12],Delta mean survival time [13],Delta mean survival time ([5]; 40 mg/kg),Delta mean survival time ([2]; 80 mg/kg),Delta mean survival time ([3]; 20 mg/kg),No. of cured mice ([10]; 40 mg/kg)
COc1ccccc1C1CC(=O)c2c(n(O)c3ccc(Cl)cc3c2=O)C1 (centres undefined),2.2,1.8,0.8,3,2.2,–,–,–,–,–,–,–,–,–,–,–,–
OCCNCC/N=C1\CC(c2ccc(Cl)cc2Cl)Cc2nc3ccc(Cl)cc3c(O)c21 (centres undefined),–,–,–,–,–,5,5,5,5,5,5,–,–,–,–,–,–
O=c1c2c(n(O)c3ccc(Cl)cc13)CC(c1ccc(Cl)c(Cl)c1)C/C2=N\CCCNCCO (centres undefined),11.6,7.9,2,–,6.6,–,3,5,4,–,1,9.6,–,–,–,–,–
O=C1CC(c2cccc(Br)c2)Cc2c1c(=O)c1cc(Cl)ccc1n2O (centres undefined),10.7,5.9,0.1,–,2.5,–,1,4,1,–,–,9.2,7.9,–,–,–,–
O=C1CC(c2c(Cl)cccc2Cl)Cc2c1c(=O)c1cc(Cl)ccc1n2O (centres undefined),23.9,5.1,0.7,–,1.5,–,1,2,3,–,–,5.8,11.2,–,–,–,–
O=c1c2c(n(O)c3ccc(Cl)cc13)CC(c1ccc(C(F)(F)F)cc1)C/C2=N\CCCN1CCCCC1 (centres undefined),–,12,8.5,4,10,–,5,1,5,3,3,–,–,–,–,–,–
CC(C)CN(CC/N=C1\CC(c2ccc(Cl)c(Cl)c2)Cc2c1c(=O)c1cc(Cl)ccc1n2O)CC(C)C (centres undefined),13,6.3,3.6,–,5.3,–,2,5,1,1,1,9.7,–,–,–,–,–
CCN(CC)Cc1cccc(/N=C2\CC(c3ccc(Cl)c(Cl)c3)Cc3c2c(=O)c2cc(Cl)ccc2n3O)c1 (centres undefined),22.6,8,1.6,–,6.6,–,2,4,4,–,–,10.3,42.6,–,–,–,–
CC1C(=O)c2c(n(O)c3ccc(Cl)cc3c2=O)CC1c1ccc(Cl)c(Cl)c1 (centres undefined),–,–,7.6,–,9.6,3,5,5,5,4,5,–,–,–,–,–,–
O=c1c2c(n(O)c3ccc(Cl)cc13)CC(c1cccc(C(F)(F)F)c1)C/C2=N\CCN1CCCC1 (centres undefined),–,8,–,1,6.6,–,4,4,5,–,–,9.6,–,–,–,–,–
O=C1CC(c2ccc(Cl)cc2Cl)Cc2c1c(=O)c1cc(Cl)ccc1n2O (centres undefined),–,–,1.9,–,–,2,5,5,5,5,5,–,–,–,–,–,–
CC1C(=O)c2c(nc3ccc(Cl)cc3c2O)CC1c1ccc(Cl)c(C(F)(F)F)c1 (centres undefined),5,1.1,0.9,–,0.7,–,1,2,1,–,–,1.5,5.7,–,–,–,–
CSc1ccc(C2C/C(=N\CCCN(C)C)c3c(nc4ccc(Cl)cc4c3O)C2)cc1 (centres undefined),12.8,4,2.8,1,3.4,–,1,4,3,–,1,9.8,–,–,–,–,–
CC1C(=O)c2c(n(O)c3ccc(Cl)cc3c2=O)CC1c1ccc(Cl)cc1Cl (centres undefined),–,–,10.7,–,–,2,5,5,5,5,5,–,–,–,–,–,–
O=C1CC(c2ccccc2)Cc2c1c(=O)c1cc(Cl)ccc1n2O (centres undefined),9.3,5.6,1.8,–,4,–,2,3,2,–,–,5.7,11.5,–,–,–,–
COc1cc(C2C/C(=N\CCCN3CCCCC3)c3c(n(O)c4ccc(Cl)cc4c3=O)C2)cc(OC)c1OC (centres undefined),–,–,–,1,0.3,–,–,–,–,–,–,1.4,4.5,–,–,–,–
CCN(CC)CCCC/N=C1\CC(c2ccc(C(F)(F)F)cc2)Cc2nc3ccc(Cl)cc3c(O)c21 (centres undefined),–,–,18.6,–,13.6,2,5,5,5,4,5,–,–,–,–,–,–
CCN(CC)CC(C)(C)C/N=C1\CC(c2ccc(Cl)c(Cl)c2)Cc2c1c(=O)c1cc(Cl)ccc1n2O (centres undefined),13.6,10.3,4,–,9.6,–,4,5,4,1,2,14.6,–,–,–,–,–
CN(C)CCC/N=C1\CC2(CCCCC2)Cc2nc3ccc(Cl)cc3c(O)c21,–,–,–,1,0.6,–,–,–,–,–,–,0,0.4,–,–,–,–
COCCC/N=C1\CC(c2cccc(C(F)(F)F)c2)Cc2c1c(=O)c1cc(Cl)ccc1n2O (centres undefined),13.8,–,–,–,–,–,1,5,3,–,1,5.1,–,–,–,–,–
CCCCCCC/N=C1\CC(c2ccc(C(F)(F)F)cc2)Cc2c1c(=O)c1cc(Cl)ccc1n2O (centres undefined),14.7,–,–,1,4.3,–,5,4,3,–,5,–,–,–,–,–,–
CC1C(=O)c2c(nc3ccc(Cl)cc3c2O)CC1c1ccc(Cl)cc1Cl (centres undefined),17,1.18,8.2,–,–,–,2,5,2,–,2,15,–,10 and 9.3,–,–,–
N=C1CC(c2ccc(C(F)(F)F)cc2)Cc2nc3ccc(Cl)cc3c(O)c21 (centres undefined),–,–,11.2,–,–,1,5,5,5,5,5,–,–,–,–,–,–
O=C1CC(c2ccc(C(F)(F)F)cc2)Cc2nc3ccc(Br)cc3c(O)c21 (centres undefined),10.6,3,3.6,–,5,–,1,4,3,–,–,4.4,12.8,–,–,–,–
CN(C)CCC/N=C1/c2c([nH]c3ccc(Cl)cc3c2=O)CC(c2ccc(Cl)c(Cl)c2)C1Cc1ccccc1 (centres undefined),7.7,0.7,-0.1,5,0.5,–,–,–,–,–,–,6.1,–,–,–,–,–
O=C1CC(c2ccc(C(F)(F)F)cc2)Cc2c1c(=O)c1cc(Cl)ccc1n2Cc1ccccc1 (centres undefined),–,–,–,1,0.2,–,–,–,–,–,–,0,0.3,–,–,–,–
CN(C)CCC/N=C1\CC(c2ccc(C(F)(F)F)cc2)Cc2nc3ccc(I)cc3c(O)c21 (centres undefined),–,–,–,1,3,–,2,1,–,–,–,7.3,14,–,–,–,–
CC1/C(=N\CCCN(C)C)c2c(nc3ccc(Cl)cc3c2O)CC1c1ccc(Cl)c(Cl)c1 (stereo in doubt),–,–,–,1,–,–,–,4,–,–,–,–,–,21,10.7,7.8,4
